Data taken from ChEMBL document CHEMBL1150393, “Evaluation of radiolabeled (hetero)aromatic analogues of N-(2-diethylaminoethyl)-4-iodobenzamide for imaging and targeted radionuclide therapy of melanoma” (J Med Chem, 2008).

How the values were obtained:
Settings in all cases: in vivo
[1] = Biodistribution in gall bladder of C57BL/6 mouse bearing mouse B16-F0 cells at 0.74 to 0.92 MBq, iv after 3 hrs; format: ADME, organism-based
Summary of the method: (§1)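 Male C57BL6 mice with s.c. left-flank B16-F0 melanoma (5 × 10⁵ cells in PBS). Two mice per time point frozen in liquid nitrogen after CO₂ sacrifice. Eight 40 µm whole-body cryosections per mouse read by multiwire proportional counter. cpm/mm² converted to kBq/g and expressed as %ID/g.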

[2] = Biodistribution in gall bladder of C57BL/6 mouse bearing mouse B16-F0 cells at 0.74 to 0.92 MBq, iv after 6 hrs; format: ADME, organism-based; summary of the method: as §1
[3] = Drug excretion in mouse B16-F0 cells bearing C57BL/6 mouse urine at 0.74 to 0.92 MBq, iv after 72 hrs; format: ADME, organism-based
Summary of the method: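 Urine was collected from two B16-F0 tumour-bearing C57BL6 mice for up to 72 h after iv tail-vein injection of the [¹²⁵I]-labelled compound (0.1 µmol). Samples were counted to give cumulative urinary excretion as %ID.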

[4] = Ratio of drug level in tumor to liver of C57BL/6 mouse bearing mouse B16-F0 cells at 0.74 to 0.92 MBq, iv after 1 hr; format: ADME, organism-based
Summary of the method: (§2)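 Tumour and organ radioactive concentrations came from whole-body cryosection counting (40 µm slices, eight per mouse, two mice per time) after tail-vein injection of the [¹²⁵I]-labelled compound (0.1 µmol) into male C57BL6 mice bearing s.c. B16-F0 melanoma. Each value is the ratio of the tumour concentration to the organ concentration.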

[5] = Ratio of drug level in tumor to liver of C57BL/6 mouse bearing mouse B16-F0 cells at 0.74 to 0.92 MBq, iv after 3 hrs; format: ADME, organism-based; summary of the method: as §2
[6] = Ratio of drug level in tumor to lung of C57BL/6 mouse bearing mouse B16-F0 cells at 0.74 to 0.92 MBq, iv after 3 hrs; format: ADME, organism-based; summary of the method: as §2
[7] = Biodistribution in intestinal content of C57BL/6 mouse bearing mouse B16-F0 cells at 0.74 to 0.92 MBq, iv after 1 hr; format: ADME, organism-based; summary of the method: as §1
[8] = Biodistribution in intestinal content of C57BL/6 mouse bearing mouse B16-F0 cells at 0.74 to 0.92 MBq, iv after 3 hrs; format: ADME, organism-based; summary of the method: as §1
[9] = Biodistribution in intestinal content of C57BL/6 mouse bearing mouse B16-F0 cells at 0.74 to 0.92 MBq, iv after 24 hrs; format: ADME, organism-based; summary of the method: as §1
[10] = Biodistribution in Stomach content of C57BL/6 mouse bearing mouse B16-F0 cells at 0.74 to 0.92 MBq, iv after 24 hrs; format: ADME, organism-based; summary of the method: as §1
[11] = Biodistribution in Stomach content of C57BL/6 mouse bearing mouse B16-F0 cells at 0.74 to 0.92 MBq, iv after 72 hrs; format: ADME, organism-based; summary of the method: as §1
Liver = experiment: Biodistribution in liver of C57BL/6 mouse bearing mouse B16-F0 cells at 0.74 to 0.92 MBq, iv after 3 hrs; format: ADME, organism-based; summary of the method: as §1
Muscle tissue [12] = experiment: Biodistribution in muscle of C57BL/6 mouse bearing mouse B16-F0 cells at 0.74 to 0.92 MBq, iv after 3 hrs; format: ADME, organism-based; summary of the method: as §1
Muscle tissue [13] = experiment: Biodistribution in muscle of C57BL/6 mouse bearing mouse B16-F0 cells at 0.74 to 0.92 MBq, iv after 6 hrs; format: ADME, organism-based; summary of the method: as §1
Lung [14] = experiment: Biodistribution in lung of C57BL/6 mouse bearing mouse B16-F0 cells at 0.74 to 0.92 MBq, iv after 3 hrs; format: ADME, organism-based; summary of the method: as §1
Kidney [15] = experiment: Biodistribution in kidney of C57BL/6 mouse bearing mouse B16-F0 cells at 0.74 to 0.92 MBq, iv after 6 hrs; format: ADME, organism-based; summary of the method: as §1
Blood = experiment: Biodistribution in blood of C57BL/6 mouse bearing mouse B16-F0 cells at 0.74 to 0.92 MBq, iv after 1 hr; format: ADME, organism-based; summary of the method: as §1
Thyroid gland [16] = experiment: Biodistribution in thyroid of C57BL/6 mouse bearing mouse B16-F0 cells at 0.74 to 0.92 MBq, iv after 1 hr; format: ADME, organism-based
Summary of the method: (§3)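 [¹²⁵I]-labelled compound given iv by tail vein (0.1 µmol per mouse) to male C57BL6 mice bearing s.c. B16-F0 flank tumours (5 × 10⁵ cells in PBS). Two mice per time point were killed by CO₂, frozen in liquid nitrogen and cut into 40 µm cryosections, eight slices per mouse. Slice radioactivity was read on a multiwire proportional counter, converted to kBq/g and reported as %ID/g.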

Thyroid gland [17] = experiment: Biodistribution in thyroid of C57BL/6 mouse bearing mouse B16-F0 cells at 0.74 to 0.92 MBq, iv after 3 hrs; format: ADME, organism-based; summary of the method: as §3
[18] = Biodistribution in uvea of C57BL/6 mouse bearing mouse B16-F0 cells at 0.74 to 0.92 MBq, iv after 1 hr; format: ADME, organism-based, Uveal tract; summary of the method: as §3
[19] = Biodistribution in uvea of C57BL/6 mouse bearing mouse B16-F0 cells at 0.74 to 0.92 MBq, iv after 24 hrs; format: ADME, organism-based, Uveal tract; summary of the method: as §3
Brain [20] = experiment: Biodistribution in brain of C57BL/6 mouse bearing mouse B16-F0 cells at 0.74 to 0.92 MBq, iv after 3 hrs; format: ADME, organism-based; summary of the method: as §1
Spleen [21] = experiment: Biodistribution in spleen of C57BL/6 mouse bearing mouse B16-F0 cells at 0.74 to 0.92 MBq, iv after 6 hrs; format: ADME, organism-based; summary of the method: as §3
Thyroid gland [22] = experiment: Biodistribution in thyroid of C57BL/6 mouse bearing mouse B16-F0 cells at 0.74 to 0.92 MBq, iv after 72 hrs; format: ADME, organism-based; summary of the method: as §3
Spleen [23] = experiment: Biodistribution in spleen of C57BL/6 mouse bearing mouse B16-F0 cells at 0.74 to 0.92 MBq, iv after 72 hrs; format: ADME, organism-based; summary of the method: as §3
[24] = Ratio of drug level in tumor to lung of C57BL/6 mouse bearing mouse B16-F0 cells at 0.74 to 0.92 MBq, iv after 24 hrs; format: ADME, organism-based; summary of the method: as §2
[25] = Ratio of drug level in tumor to brain of C57BL/6 mouse bearing mouse B16-F0 cells at 0.74 to 0.92 MBq, iv after 6 hrs; format: ADME, organism-based; summary of the method: as §2
Brain [26] = experiment: Biodistribution in brain of C57BL/6 mouse bearing mouse B16-F0 cells at 0.74 to 0.92 MBq, iv after 6 hrs; format: ADME, organism-based; summary of the method: as §1
Pancreas [27] = experiment: Biodistribution in pancreas of C57BL/6 mouse bearing mouse B16-F0 cells at 0.74 to 0.92 MBq, iv after 3 hrs; format: ADME, organism-based; summary of the method: as §1
Pancreas [28] = experiment: Biodistribution in pancreas of C57BL/6 mouse bearing mouse B16-F0 cells at 0.74 to 0.92 MBq, iv after 6 hrs; format: ADME, organism-based; summary of the method: as §1
Lung [29] = experiment: Biodistribution in lung of C57BL/6 mouse bearing mouse B16-F0 cells at 0.74 to 0.92 MBq, iv after 24 hrs; format: ADME, organism-based; summary of the method: as §1
Spleen [30] = experiment: Biodistribution in spleen of C57BL/6 mouse bearing mouse B16-F0 cells at 0.74 to 0.92 MBq, iv after 24 hrs; format: ADME, organism-based; summary of the method: as §3
Kidney [31] = experiment: Biodistribution in kidney of C57BL/6 mouse bearing mouse B16-F0 cells at 0.74 to 0.92 MBq, iv after 24 hrs; format: ADME, organism-based; summary of the method: as §1

| Activity [3] [%] | Ratio [4] | Ratio [5] | Ratio [6] | Drug uptake [7] [% ID/g] | Drug uptake [8] [% ID/g] | Drug uptake [9] [% ID/g] | Drug uptake [10] [% ID/g] | Drug uptake (Liver) [% ID/g] | Drug uptake (Muscle tissue [12]) [% ID/g] | Drug uptake (Muscle tissue [13]) [% ID/g] | Drug uptake (Lung [14]) [% ID/g] | Drug uptake (Kidney [15]) [% ID/g] | Drug uptake (Blood) [% ID/g] | Drug uptake (Thyroid gland [16]) [% ID/g] | Drug uptake (Thyroid gland [17]) [% ID/g] | Drug uptake [18] [% ID/g] | Drug uptake [19] [% ID/g] | Drug uptake (Brain [20]) [% ID/g] | Drug uptake (Spleen [21]) [% ID/g] | Structure (SMILES) | also measured |
| --- | --- | --- | --- | --- | --- | --- | --- | --- | --- | --- | --- | --- | --- | --- | --- | --- | --- | --- | --- | --- | --- |
| 68.9 | 5.92 | 6.1 | 7.41 | 32.83 | 47.65 | 0.82 | 0.62 | 2.27 | 0.43 | 0.24 | 1.87 | 1.2 | 2.21 | 20.16 | 41.44 | 24.11 | 10 |  |  | CCN(CC)CCNC(=O)c1ccc2cncc([125I])c2n1.Cl.Cl | Drug uptake [1]: 41.51 % ID/g; Drug uptake [2]: 28.67 % ID/g; Drug uptake [11]: 2.13 % ID/g |
| 21.4 | 1.36 | 2.74 | 5.9 | 182.62 | 138.09 | 2.33 | 1.61 | 2.74 | 0.29 | 0.19 | 1.92 | 1.82 | 3.57 | 16.78 | 22.43 | 28.64 | 9.95 | 0.24 | 11.34 | CCN(CC)CCNC(=O)c1cc2cc([125I])ccc2o1.Cl | Drug uptake (Thyroid gland [22]): 15.7 % ID/g |
| 49.9 | 1.88 | 3.52 | 2.58 | 42.97 | 68.64 | 1.7 | 0.75 | 2.02 | 0.43 |  | 2.76 | 2.11 | 2.15 | 16.88 | 35.71 | 18.08 | 14.55 | 0.09 |  | CCN(CC)CCNC(=O)c1cc2c([125I])cccc2cn1.Cl.Cl | Drug uptake (Spleen [23]): 1.62 % ID/g; Drug uptake (Thyroid gland [22]): 132.79 % ID/g |
| 23.8 | 0.91 | 2.2 | 4.6 | 52.94 | 90.12 | 1.62 | 0.13 | 1.84 | 0.13 | 0.01 | 0.88 | 0.2 | 0.42 |  | 4.33 | 5.12 | 3.5 |  | 0.26 | CCN(CC)CCNC(=O)c1c[nH]c2ccc([125I])cc2c1=O.Cl.Cl | Ratio [24]: 68.5; Ratio [25]: 72.6; Drug uptake (Brain [26]): 0.08 % ID/g; Drug uptake (Pancreas [27]): 0.96 % ID/g; Drug uptake (Pancreas [28]): 1.08 % ID/g; Drug uptake (Lung [29]): 0.04 % ID/g; Drug uptake (Spleen [30]): 0.15 % ID/g; Drug uptake (Kidney [31]): 0.03 % ID/g; Drug uptake (Thyroid gland [22]): 9.83 % ID/g |
| 67.3 | 3.01 | 3.08 | 2.34 | 13.44 | 4.94 |  | 1.46 | 3.01 |  | 0.53 | 3.96 | 3.5 | 6.67 | 25.29 | 59.09 | 16.66 | 6.07 | 0.22 | 2.35 | CCN(CC)CCNC(=O)c1ccc([125I])nc1.Cl.Cl | Drug uptake [1]: 6.78 % ID/g; Drug uptake [2]: 4.9 % ID/g; Ratio [25]: 58.08; Drug uptake (Brain [26]): 0.12 % ID/g; Drug uptake (Pancreas [27]): 2.53 % ID/g; Drug uptake (Pancreas [28]): 2.27 % ID/g; Drug uptake (Thyroid gland [22]): 178.8 % ID/g |
| 43.7 | 1.37 | 2.4 | 2.57 | 7.82 | 25.85 |  | 3.1 | 4.75 | 0.83 | 0.38 | 4.43 | 3.07 | 2.97 |  |  | 13.21 | 12.28 | 0.78 | 8.05 | CCN(CC)CCNC(=O)c1ccc2cc([125I])ccc2c1.Cl | Ratio [25]: 35.8; Drug uptake (Brain [26]): 0.25 % ID/g; Drug uptake (Pancreas [27]): 8.19 % ID/g |
| 70.2 | 1.29 | 3.12 | 4.87 | 15.22 | 17.45 |  |  | 8.87 | 0.86 | 0.87 | 5.68 | 7.69 | 3.45 |  | 39.76 | 33.82 | 32.44 | 1.03 |  | CCN(CC)CCNC(=O)c1cnc2cc([125I])ccc2n1.Cl.Cl | Drug uptake [2]: 33.38 % ID/g; Drug uptake [11]: 2.23 % ID/g |
